Experimental data: ChEMBL document CHEMBL1129366, “Novel selective PDE IV inhibitors as antiasthmatic agents. Synthesis and biological activities of a series of 1-aryl-2,3-bis(hydroxymethyl)naphthalene lignans” (J Med Chem, 1996)
Values joined by “and” are separate entries in the source; they are usually repeats but may differ in a detail not shown here. Equal entries are not always repeated.

Experiments:
[1] = target: Phosphodiesterase 4 (Homo sapiens, UniProt P27815+Q08499+Q07343+Q08493); test: Inhibition in vitro of Phosphodiesterase 4 activity isolated from guinea pig lung; type: protein assay, Cavia porcellus; settings: target entry is the homologue from another species
In short: (§1)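 PDEs came from guinea pig cardiac ventricle (types I, III) and lung (types IV, V). Tissue was homogenized at pH 6.5 with protease inhibitors and spun at 25000G, and the supernatant was run on DEAE-Sephacrose with a 50–1000 mM sodium acetate gradient. Assay: 40 mM Tris-HCl pH 8.0, 5 mM MgCl2, 4 mM 2-mercaptoethanol, 1.0 μM [3H]cAMP or [3H]cGMP, 20 min at 30 °C, substrate hydrolysis ≤20%. Triplicates at 3–4 inhibitor levels; IC50 read graphically.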

[2] = test system: Cavia porcellus; test: Change in heart rate in guinea pigs after 3 mg/kg intravenous dose; type: functional
In short: (§2)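 Anesthetized guinea pigs in the histamine bronchospasm setup, with spontaneous breathing abolished by gallamine triethiodide (5 mg/kg iv). Heart rate was taken by cardiography triggered on the ECG R wave (standard limb lead II). Test agent was suspended in saline with Tween 80 and given iv 1 min before histamine. The value is the post-dose rate minus the basal rate (basal 230–330 beats/min).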

[3] = target: Phosphodiesterase 1 (Cavia porcellus); test: Inhibition in vitro of Phosphodiesterase 1 isolated from guinea pig cardiac ventricle
[4] = target: T1, Phosphodiesterase 3 (Homo sapiens, UniProt Q14432+Q13370); test: Inhibition in vitro of Phosphodiesterase 3 isolated from guinea pig cardiac ventricle; type: protein assay, Cavia porcellus; settings: target entry is the homologue from another species; in short: as §1
[5] = test system: Cavia porcellus; test: Reduced histamine-induced bronchoconstriction in anesthetized guinea pig at 3 mg/kg intravenous dose; type: functional
In short: (§3)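 Anesthetized guinea pigs immobilized with gallamine triethiodide (5 mg/kg iv) and artificially ventilated. Histamine dihydrochloride (2 μg/kg) given iv via the lateral saphenous vein at 10 min intervals. Compound suspended in saline with Tween 80, given iv 1 min before histamine. Pulmonary inflation pressure recorded as the bronchospasm index; result expressed as percent inhibition of histamine-induced bronchoconstriction.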

[6] = test system: Cavia porcellus; test: Change in heart rate in guinea pigs after 0.3 mg/kg intravenous dose; type: functional; in short: as §2
[7] = test system: Cavia porcellus; test: Reduced histamine-induced bronchoconstriction in anesthetized guinea pig at 0.3 mg/kg intravenous dose; type: functional
[8] = test system: Cavia porcellus; test: Change in heart rate in guinea pigs after 1 mg/kg intravenous dose; type: functional; in short: as §2
[9] = test system: Cavia porcellus; test: Reduced histamine-induced bronchoconstriction in anesthetized guinea pig at 1 mg/kg intravenous dose; type: functional; in short: as §3
[10] = test system: Cavia porcellus; test: Inhibition of histamine-induced bronchoconstriction in anesthetized guinea pig at 3 mg/kg intravenous dose
[11] = test system: Cavia porcellus; test: Inhibition of antigen-induced bronchoconstriction in anesthetized guinea pig at 3 mg/kg intravenous dose; type: functional
[12] = test system: Cavia porcellus; test: Reduced histamine-induced bronchoconstriction in anesthetized guinea pig at 0.03 mg/kg intravenous dose; type: functional
[13] = test system: Cavia porcellus; test: Reduced histamine-induced bronchoconstriction in anesthetized guinea pig at 0.1 mg/kg intravenous dose; type: functional
[14] = test system: Cavia porcellus; test: Change in heart rate in guinea pigs after 0.03 mg/kg intravenous dose; type: functional; in short: as §2
[15] = test system: Cavia porcellus; test: Inhibition of histamine-induced bronchoconstriction in anesthetized guinea pig at 0.03 mg/kg intravenous dose
[16] = test system: Cavia porcellus; test: Change in heart rate in guinea pigs after 0.1 mg/kg intravenous dose; type: functional; in short: as §2
[17] = test system: Cavia porcellus; test: (§4) Inhibition of antigen-induced bronchoconstriction in anesthetized guinea pig at 0.1 mg/kg intravenous dose; type: functional
[18] = test system: Cavia porcellus; test: as §4; type: functional; remark: listed apart in the source
[19] = test system: Cavia porcellus; test: Change in guinea pig heart rate after intravenous administration of 0.1 mg/kg; type: functional; in short: as §2
[20] = target: T1, Phosphodiesterase 3; test: Inhibition of Phosphodiesterase 3 from guinea pig cardiac ventricle; type: protein assay, Cavia porcellus; settings: target entry is the homologue from another species; in short: as §1
[21] = test system: Cavia porcellus; test: Inhibition of histamine-induced bronchoconstriction in anesthetized guinea pig at 0.1 mg/kg intravenous dose
[22] = Inhibition of Phosphodiesterase 4 from guinea pig lung; design: species or system Cavia porcellus; in short: as §1
[23] = target: Phosphodiesterase 1 (Homo sapiens, UniProt P54750+Q01064+Q14123); test: Inhibition of Phosphodiesterase 1 from guinea pig cardiac ventricle; type: protein assay, Cavia porcellus; settings: target entry is the homologue from another species
In short: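 PDE I pooled from DEAE-Sepharose fractions of guinea pig cardiac ventricle homogenate (pH 6.5 buffer with protease inhibitors, sodium acetate gradient). Assay buffer 40 mM Tris-HCl pH 8.0, 5 mM MgCl2, 4 mM 2-mercaptoethanol. Substrate [3H]cAMP or [3H]cGMP at 1.0 μM, hydrolysis kept ≤20%. Run 20 min at 30 °C, inhibitors in DMSO. Triplicates at 3–4 concentrations, IC50 read graphically from means.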

[24] = Inhibition of Phosphodiesterase 5 from guinea pig lung; design: species or system Cavia porcellus; in short: as §1

| Compound | IC50 [1] [µM] | IC50 [3] [µM] | IC50 [4] [µM] | Heart rate [6] [beats min-1] | other results |
| --- | --- | --- | --- | --- | --- |
| COc1cc2cc3c(c(-c4cc(OC)c(OC)c(OC)c4)c2cc1OC)C(=O)OC3 | 0.5 | – | – | – | – |
| COc1cc2cc(CO)c(CO)c(-c3cc(OC)c(OC)c(OC)c3)c2cc1OC | 0.3 | 60 | 0.9 | – | Delta beats/min [2]: 79; Reduction [5]: 89% |
| COc1cc2cc(CO)c(CO)c(Cc3cc(OC)c(OC)c(OC)c3)c2cc1OC | 5 | 40 | 8 | – | – |
| CCCCn1ccc(-c2c(CO)c(CO)cc3cc(OCC)c(OCC)cc23)cc1=O | 0.03 | – | 50 | -5 | Reduction [7]: 47% |
| COc1cc2cc(CO)c(CO)c(C3=CC=NC(=O)C3)c2cc1OC | 0.2 | > 100 | 20 | – | – |
| COc1cc2cc(CO)c(CO)c(-c3ccn(C)c(=O)c3)c2cc1OC | 0.6 | – | 20 | – | – |
| CCOc1cc2cc(CO)c(CO)c(-c3ccn(CCOC)c(=O)c3)c2cc1OC | 0.45 | – | 7 | 4 | Heart rate [2]: 6 beats min-1; Heart rate [8]: 7 beats min-1; Reduction [9]: 76%; Reduction [5]: 98%; Reduction [7]: 30% |
| CCOc1cc2cc(CO)c(CO)c(-c3cc(N)c(OC)c(OC)c3)c2cc1OCC.Cl | 0.05 | 50 | 20 | – | Heart rate [8]: 1 beats min-1; ED50 [10]: 0.39 mg/kg; ED50 [11]: > 10 mg/kg; Reduction [9]: 69%; Reduction ([7]; 0.3 mg/kg): 45% and 90% |
| COc1cc2cc(CO)c(CO)c(-c3cc(OC)c(OC)c(C(=O)N(C)C)c3)c2cc1OC | 0.005 | > 100 | 0.06 | 50 | Reduction [12]: 59%; Reduction [13]: 83%; Heart rate [14]: 1 beats min-1; ED50 [15]: 0.03 mg/kg; Heart rate [16]: 28 beats min-1; Reduction [7]: 69% |
| COCCn1ccc(-c2c(CO)c(CO)cc3cc(OC)c(OC)cc23)cc1=O | 0.5 | – | 14 | 3 | Reduction [13]: 34%; ED50 [17]: 0.16 mg/kg; Reduction [5]: 70%; Heart rate [16]: 1 beats min-1 |
| COc1cc2cc(CO)c(CO)cc2cc1OC | 20 | > 100 | > 100 | – | – |
| COc1cc2cc(CO)c(CO)c(-c3cc(OC)c(OC)c(S(C)(=O)=O)c3)c2cc1OC | 0.05 | 100 | 0.09 | -7 | Reduction [12]: 34%; Reduction [13]: 57%; Heart rate [14]: 3 beats min-1; ED50 [15]: 0.093 mg/kg; Heart rate [16]: 1 beats min-1; Reduction [7]: 71% |
| CCOc1cc2cc(CO)c(CO)c(-c3ccn(CCOC)c(=O)c3)c2cc1OCC | 0.057 | – | 57 | 5 | Reduction [13]: 60%; Heart rate [2]: 5 beats min-1; ED50 [17]: 0.08 mg/kg; ED50 [18]: 2.3 mg/kg; Heart rate [19]: 5 beats min-1; Reduction [7]: 92% |
| COc1cc(-c2c(CO)c(CO)cc3cc4c(cc23)OCO4)cc(OC)c1OC | > 30 | > 100 | > 100 | – | – |
| COc1ccc(-c2c(CO)c(CO)cc3cc(OC)c(OC)cc23)cc1OC | 0.2 | – | 1 | – | – |
| COc1cc2cc(CO)c(CO)c(-c3cc(NC(C)=O)c(OC)c(OC)c3)c2cc1OC | 0.07 | 100 | 2 | – | – |
| COc1ccc2c(-c3cc(OC)c(OC)c(OC)c3)c(CO)c(CO)cc2c1 | 40 | 30 | 20 | – | – |
| COc1ccc(C2CNC(=O)C2)cc1OC1CCCC1 (centres undefined) [ROLIPRAM] | – | – | – | – | Reduction [13]: 79%; ED50 [17]: 19 mg/kg; Heart rate [8]: 3 beats min-1; IC50 [20]: > 100 µM; Reduction [9]: 72%; ED50 [21]: 0.01 mg/kg; IC50 [22]: 1.9 µM; IC50 [23]: > 100 µM; Heart rate [16]: 9 beats min-1; IC50 [24]: > 100 µM |
